Our source for the IC50 and Activity values is ChEMBL document CHEMBL1156745, “Exploration of O-spiroketal C-arylglucosides as novel and selective renal sodium-dependent glucose co-transporter 2 (SGLT2) inhibitors” (Bioorg Med Chem Lett, 2009).

In series [1] the target is T1, Sodium/glucose cotransporter 2 (Homo sapiens, UniProt P31639).
T1 sequence (P31639 whole entry): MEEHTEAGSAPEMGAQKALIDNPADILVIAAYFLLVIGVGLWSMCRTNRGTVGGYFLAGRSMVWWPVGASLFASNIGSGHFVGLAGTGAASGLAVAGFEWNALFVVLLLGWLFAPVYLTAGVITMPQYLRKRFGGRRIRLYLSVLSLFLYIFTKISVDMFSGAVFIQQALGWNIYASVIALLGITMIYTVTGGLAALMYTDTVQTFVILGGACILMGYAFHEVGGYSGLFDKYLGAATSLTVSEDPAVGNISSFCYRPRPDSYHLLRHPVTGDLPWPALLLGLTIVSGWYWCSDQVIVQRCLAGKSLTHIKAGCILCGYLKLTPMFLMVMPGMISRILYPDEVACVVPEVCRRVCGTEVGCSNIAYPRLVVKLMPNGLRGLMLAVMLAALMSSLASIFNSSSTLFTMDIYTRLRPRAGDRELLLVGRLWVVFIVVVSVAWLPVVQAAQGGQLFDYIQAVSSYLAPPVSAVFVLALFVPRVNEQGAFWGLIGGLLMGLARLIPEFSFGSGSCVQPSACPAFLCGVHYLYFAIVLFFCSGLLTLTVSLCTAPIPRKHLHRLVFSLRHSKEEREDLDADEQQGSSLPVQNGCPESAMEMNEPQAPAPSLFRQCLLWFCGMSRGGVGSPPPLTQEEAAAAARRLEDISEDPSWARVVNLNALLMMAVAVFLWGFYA
In words: Inhibition of human SGLT2 transfected in HEK293.ETN cells assessed as AMG uptake after 1.5 hrs by scintillation counting. In kind it is cell-based. The method, boiled down: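 Full-length human SGLT2 in pEAK15, stably expressed in HEK293.ETN (puromycin-selected clones). Cells plated 1 × 10⁵/well in DMEM/10% FBS, 48 h, 37 °C. Compound plus 40 µCi/mL [¹⁴C]AMG in sodium or sodium-free Tris/Hepes buffer pH 7.2, 1.5 h at 37 °C with shaking. Washed, uptake read by scintillation counting. Eight concentrations in triplicate. Sodium-free value subtracted from sodium value.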

The target of series [2] is T2, Sodium/glucose cotransporter 1 (Homo sapiens, UniProt P13866).
T2 sequence (P13866 whole entry): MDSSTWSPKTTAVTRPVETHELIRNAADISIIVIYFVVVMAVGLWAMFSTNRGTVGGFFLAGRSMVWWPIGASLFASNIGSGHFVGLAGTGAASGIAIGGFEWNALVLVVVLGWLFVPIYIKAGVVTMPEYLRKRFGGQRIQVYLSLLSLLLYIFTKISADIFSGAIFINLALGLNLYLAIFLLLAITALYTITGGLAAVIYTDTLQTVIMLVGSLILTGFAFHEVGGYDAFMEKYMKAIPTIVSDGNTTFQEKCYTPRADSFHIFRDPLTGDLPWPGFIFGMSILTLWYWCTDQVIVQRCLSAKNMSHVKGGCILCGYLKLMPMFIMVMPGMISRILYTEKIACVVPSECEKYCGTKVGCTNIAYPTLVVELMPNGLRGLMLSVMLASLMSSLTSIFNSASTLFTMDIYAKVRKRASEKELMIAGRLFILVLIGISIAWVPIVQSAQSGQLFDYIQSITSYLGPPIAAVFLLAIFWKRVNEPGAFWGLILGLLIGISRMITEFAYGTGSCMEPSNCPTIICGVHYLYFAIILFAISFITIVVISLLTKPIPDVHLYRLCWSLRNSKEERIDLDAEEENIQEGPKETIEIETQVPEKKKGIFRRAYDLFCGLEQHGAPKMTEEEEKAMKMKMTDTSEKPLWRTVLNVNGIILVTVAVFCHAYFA
In words: Inhibition of human SGLT1 transfected in COS-7 cells assessed as AMG uptake after 2 hrs by scintillation counting. In kind it is cell-based. The method, boiled down: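 Transient transfection of human SGLT1 plasmid into COS-7 cells, which were cryopreserved until use. Seeded at 1 × 10⁵ cells/well in DMEM + 10% FBS, 48 h at 37 °C, 5% CO₂. Exposed to inhibitor with 40 µCi/mL [¹⁴C]AMG in Na⁺ or Na⁺-free Tris/Hepes buffer pH 7.2 for 2 h at 37 °C, shaking. Eight concentrations, triplicate. Na⁺-dependent uptake taken as Na⁺ minus Na⁺-free signal.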

The next series deals with Mus musculus. Kind of series: Toxicity in CD1 mouse assessed as induction of severe diarrhea at 25 mg/kg, po after 6 hrs. In kind it is organism-based. Particulars: in vivo. Also on record: dose 25 mg/kg, route oral. In a few lines: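 CD1 mice given a single oral dose of 25 mg/kg. Watched for diarrhea at 6 h.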

Where only a bound is given, the exact number is not on record here.

In the case of `CC(C)c1ccc(Cc2cc3c(cc2Cl)CO[C@]32O[C@H](CO)[C@@H](O)[C@H](O)[C@H]2O)cc1`, the IC50 in series [1] was 7.1 nM; in series [2] it was 2500 nM.

With `OC[C@H]1O[C@]2(OCc3cc(Cl)c(Cc4ccc(OC(F)(F)F)cc4)cc32)[C@H](O)[C@@H](O)[C@@H]1O`, the values for the IC50 in series [1] and in series [2] were 0.3 nM and 3100 nM, respectively.

Regarding `CCc1ccc(Cc2cccc3c2CO[C@]32O[C@H](CO)[C@@H](O)[C@H](O)[C@H]2O)cc1`, in series [1], the IC50 was over 1000 nM.

As to `CCc1ccc(Cc2cc3c(cc2Cl)CO[C@]32O[C@H](COCC(F)(F)F)[C@@H](O)[C@H](O)[C@H]2O)cc1`, the IC50 was found to be 70 nM in series [1] and 14000 nM in series [2].

As for `CCOc1ccc(Cc2cc3c(cc2Cl)CO[C@]32O[C@H](CO)[C@@H](O)[C@H](O)[C@H]2O)c(Cl)c1`, the results for the half-inhibitory concentration (IC50) in series [1] and in series [2] were over 1000 nM and 10000 nM, respectively.

On to `CCc1ccc(Cc2cc3c(cc2Cl)CO[C@]32O[C@H](CN=[N+]=[N-])[C@@H](O)[C@H](O)[C@H]2O)cc1`, for which the IC50 in series [1] is 10 nM; in series [2], 1000 nM.

`CCc1ccc(C(=O)c2cc3c(cc2Cl)CO[C@]32O[C@H](CO)[C@@H](O)[C@H](O)[C@H]2O)cc1`: the 50% inhibitory concentration (IC50) in series [1] was 22 nM; in series [2], 43000 nM.

Consider `COc1ccc(Cc2cc3c(cc2Cl)CO[C@]32O[C@H](CO)[C@@H](O)[C@H](O)[C@H]2O)cc1`, for which the IC50 in series [1] is 2.5 nM; in series [2] it was 200 nM.

As for `CCc1ccc(Cc2cc3c(cc2Cl)CO[C@]32O[C@H](CN)[C@@H](O)[C@H](O)[C@H]2O)cc1`, the IC50 in series [1] was 100 nM; in series [2], over 100000 nM.

For the molecule `COc1c(C)cccc1Cc1cc2c(cc1Cl)CO[C@]21O[C@H](CO)[C@@H](O)[C@H](O)[C@H]1O`, the half-maximal inhibitory concentration (IC50) in series [1] is 10 nM; in series [2] it was 1000 nM.

For `CCOc1ccc(Cc2cc3c(cc2Cl)CO[C@]32O[C@H](CO)[C@@H](O)[C@H](O)[C@H]2O)cc1Cl`, the half-maximal inhibitory concentration (IC50) in series [1] was 68 nM; in series [2] it was 10500 nM.

For `CCOc1ccc(Cc2cc3c(cc2Cl)CO[C@]32O[C@H](CO)[C@@H](O)[C@H](O)[C@H]2O)cc1`, the IC50 in series [1] was found to be 6.5 nM; in series [2], 1300 nM.

For `CCc1ccc(C2(c3cc4c(cc3Cl)CO[C@]43O[C@H](CO)[C@@H](O)[C@H](O)[C@H]3O)CC2)cc1`, the half-inhibitory concentration (IC50) is 1.3 nM in series [1] and 6000 nM in series [2].

Take `Cc1cc(F)ccc1Cc1cc2c(cc1Cl)CO[C@]21O[C@H](CO)[C@@H](O)[C@H](O)[C@H]1O`: the IC50 in series [1] amounted to 100 nM; in series [2], 1000 nM.

`CCc1ccc(C(F)(F)c2cc3c(cc2Cl)CO[C@]32O[C@H](CO)[C@@H](O)[C@H](O)[C@H]2O)cc1`: the half-maximal inhibitory concentration (IC50) in series [1] was 7 nM; in series [2], 1600 nM.

As for `CCOc1ccc(Cc2ccc3c(c2)[C@]2(OC3)O[C@H](CO)[C@@H](O)[C@H](O)[C@H]2O)cc1`, in series [2], the IC50 came out at 10000 nM.

With `CCc1ccc(Cc2cc3c(cc2F)CO[C@]32O[C@H](CO)[C@@H](O)[C@H](O)[C@H]2O)cc1`, the IC50 was found to be 8.6 nM in series [1] and 5300 nM in series [2].

Consider `CCc1ccc(Cc2cc3c(cc2Cl)CO[C@]32O[C@H](CO)[C@@H](O)[C@H](O)[C@H]2O)cc1`, for which the Activity entry with Mus musculus was “Toxic”. Besides, the half-inhibitory concentration (IC50) was found to be 6.6 nM in series [1] and 600 nM in series [2].

Regarding `CCc1ccc(Cc2cc3c(cc2Cl)CO[C@]32O[C@H](COC)[C@@H](O)[C@H](O)[C@H]2O)cc1`, the figures for the IC50 in series [1] and in series [2] were 5.8 nM and 2700 nM, respectively.

Regarding `CC(C)(C)c1ccc(Cc2cc3c(cc2Cl)CO[C@]32O[C@H](CO)[C@@H](O)[C@H](O)[C@H]2O)cc1`, the figures for the IC50 in series [1] and in series [2] were 13 nM and 9700 nM, respectively.

Take `COc1ccc(Cc2cc3c(cc2Cl)CO[C@]32O[C@H](CO)[C@@H](O)[C@H](O)[C@H]2O)c(C)c1`: the figures for the half-inhibitory concentration (IC50) in series [1] and in series [2] were over 1000 nM and 10000 nM, respectively.

With `Cc1cccc(Cc2cc3c(cc2Cl)CO[C@]32O[C@H](CO)[C@@H](O)[C@H](O)[C@H]2O)c1F`, the IC50 came to 0.8 nM in series [1] and 1500 nM in series [2].

As to `CCOc1cc(F)ccc1Cc1cc2c(cc1Cl)CO[C@]21O[C@H](CO)[C@@H](O)[C@H](O)[C@H]1O`, the IC50 in series [1] came out at 1000 nM; in series [2], 10000 nM.

In the case of `CCOc1ccc(Cc2cc3c(cc2Cl)CO[C@]32O[C@H](CO)[C@@H](O)[C@H](O)[C@H]2O)c(C)c1`, the IC50 is over 1000 nM in series [1] and 1000 nM in series [2].
